# The source made the active and inactive calls. The rule behind the calls is not given here.
# Key:
# [1] = Cellular uptake in human SKBR3 cells plasma membrane overexpressing HER2 at 0.4 uM after 24 hrs by membrane tracking-based confocal microscopic analysis; format: ADME, cell-based; details: sk-br-3, 24 h
# Method in brief: (§1)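 SKBR-3 cells in chamber wells given 0.4 μM BODIPY conjugate at 37 °C for 24 or 48 h, PBS-washed and fixed in ice-cold methanol at −20 °C for 5 min. Membrane tracker (5 min) or Lyso tracker (30 min) in serum-free medium added at 37 °C. Mounted slides imaged by confocal microscopy at 40X under oil with argon and HeNe lasers to assess co-localization.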
# [2] = tested on: SK-BR-3; assay: Cellular uptake in human SKBR3 cells overexpressing HER2 at 1 to 10 uM by fluorescence plate reader analysis; format: ADME, cell-based; details: sk-br-3, 10 µM, TDE = time-dependent effect
# Method in brief: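 Fluorescent BODIPY conjugate diluted in McCoy's medium to 1 and 10 μM and added to SKBR-3 cells (10,000/well, grown 24 h) at 37 °C. At 0, 12, 24, 36, 48 and 72 h, medium removed and cells washed twice with PBS. Cell-associated fluorescence read on a plate reader at 490/530 nm excitation/emission.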
# [3] = tested on: SK-BR-3; assay: Cellular uptake in human SKBR3 cells overexpressing HER2 at 0.4 uM after 48 hrs by lyso tracking-based confocal microscopic analysis; format: ADME, cell-based; details: sk-br-3, 48 h; method in brief: as §1
# [4] = biological target: Receptor tyrosine-protein kinase erbB-2 (Homo sapiens) (UniProt P04626); assay: Inhibition of HER2 kinase domain phosphorylation in human BT474 cells at 0.4 uM by Western blot analysis; format: cell-based; details: BT-474, TDE = time-dependent effect
# Method in brief: (§2)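 BT-474 cells (RPMI-1640) and SKBR-3 cells (McCoy's), each with 10% FBS and insulin, plated in triplicate flasks and treated after 24 h with 0.4 μM compound or left untreated at 37 °C, 5% CO2. Lysates made with protease and phosphatase inhibitors; 40 μg protein run on 10% SDS-PAGE. Blots probed with p-HER2 antibody (1:3000, 15 h, 4 °C), detected by ECL; total HER2 blotted with an anti-ECD antibody.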
# [5] = biological target: Receptor tyrosine-protein kinase erbB-2 (Homo sapiens) (UniProt P04626); assay: Inhibition of HER2 kinase domain phosphorylation in human SKBR3 cells at 0.4 uM by Western blot analysis; format: cell-based; details: SK-BR-3, TDE = time-dependent effect; method in brief: as §2
# [6] = biological target: Receptor tyrosine-protein kinase erbB-2 (Homo sapiens) (UniProt P04626); assay: Inhibition of HER2 kinase domain phosphorylation in human BT474 cells at 0.4 uM after 18 hrs by Western blot analysis; format: cell-based; details: BT-474; method in brief: as §2
# [7] = biological target: Receptor tyrosine-protein kinase erbB-2 (Homo sapiens) (UniProt P04626); assay: Inhibition of HER2 kinase domain phosphorylation in human SKBR3 cells at 0.4 uM after 18 hrs by Western blot analysis; format: cell-based; details: SK-BR-3; method in brief: as §2
# [8] = biological target: Receptor tyrosine-protein kinase erbB-2 (Homo sapiens) (UniProt P04626); assay: Binding affinity to HER2 extracellular domain in human SKBR3 cells assessed as inhibition of EGFR binding; format: cell-based; details: SK-BR-3
# [9] = biological target: Receptor tyrosine-protein kinase erbB-2 (Homo sapiens) (UniProt P04626); assay: Binding affinity to HER2 extracellular domain in human SKBR3 cells assessed as inhibition of HER3 binding at 0.5 uM after 24 hrs by confocal microscopy-based proximity ligation assay; format: cell-based; details: SK-BR-3
# Method in brief: (§3)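 SKBR-3 cells seeded at 5 × 10^4 per chamber well and grown 24 h at 37 °C, then treated 24 h. Cells fixed in ice-cold methanol at −20 °C and blocked in 5% BSA 1 h. Primary antibodies anti-HER2 (rabbit) and anti-HER3 (mouse), each 1:400, applied overnight at 4 °C. Duolink PLA probes, ligation and amplification at 37 °C, then confocal imaging of red heterodimer spots.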
# [10] = biological target: Receptor tyrosine-protein kinase erbB-2 (Homo sapiens) (UniProt P04626); assay: Binding affinity to HER2 extracellular domain in human SKBR3 cells assessed as inhibition of HER3 binding at 0.8 uM after 24 hrs by confocal microscopy-based proximity ligation assay; format: cell-based; details: SK-BR-3; method in brief: as §3
# Receptor tyrosine-protein kinase erbB-2 (Homo sapiens), sequence (P04626 whole entry, the tested form may be a part): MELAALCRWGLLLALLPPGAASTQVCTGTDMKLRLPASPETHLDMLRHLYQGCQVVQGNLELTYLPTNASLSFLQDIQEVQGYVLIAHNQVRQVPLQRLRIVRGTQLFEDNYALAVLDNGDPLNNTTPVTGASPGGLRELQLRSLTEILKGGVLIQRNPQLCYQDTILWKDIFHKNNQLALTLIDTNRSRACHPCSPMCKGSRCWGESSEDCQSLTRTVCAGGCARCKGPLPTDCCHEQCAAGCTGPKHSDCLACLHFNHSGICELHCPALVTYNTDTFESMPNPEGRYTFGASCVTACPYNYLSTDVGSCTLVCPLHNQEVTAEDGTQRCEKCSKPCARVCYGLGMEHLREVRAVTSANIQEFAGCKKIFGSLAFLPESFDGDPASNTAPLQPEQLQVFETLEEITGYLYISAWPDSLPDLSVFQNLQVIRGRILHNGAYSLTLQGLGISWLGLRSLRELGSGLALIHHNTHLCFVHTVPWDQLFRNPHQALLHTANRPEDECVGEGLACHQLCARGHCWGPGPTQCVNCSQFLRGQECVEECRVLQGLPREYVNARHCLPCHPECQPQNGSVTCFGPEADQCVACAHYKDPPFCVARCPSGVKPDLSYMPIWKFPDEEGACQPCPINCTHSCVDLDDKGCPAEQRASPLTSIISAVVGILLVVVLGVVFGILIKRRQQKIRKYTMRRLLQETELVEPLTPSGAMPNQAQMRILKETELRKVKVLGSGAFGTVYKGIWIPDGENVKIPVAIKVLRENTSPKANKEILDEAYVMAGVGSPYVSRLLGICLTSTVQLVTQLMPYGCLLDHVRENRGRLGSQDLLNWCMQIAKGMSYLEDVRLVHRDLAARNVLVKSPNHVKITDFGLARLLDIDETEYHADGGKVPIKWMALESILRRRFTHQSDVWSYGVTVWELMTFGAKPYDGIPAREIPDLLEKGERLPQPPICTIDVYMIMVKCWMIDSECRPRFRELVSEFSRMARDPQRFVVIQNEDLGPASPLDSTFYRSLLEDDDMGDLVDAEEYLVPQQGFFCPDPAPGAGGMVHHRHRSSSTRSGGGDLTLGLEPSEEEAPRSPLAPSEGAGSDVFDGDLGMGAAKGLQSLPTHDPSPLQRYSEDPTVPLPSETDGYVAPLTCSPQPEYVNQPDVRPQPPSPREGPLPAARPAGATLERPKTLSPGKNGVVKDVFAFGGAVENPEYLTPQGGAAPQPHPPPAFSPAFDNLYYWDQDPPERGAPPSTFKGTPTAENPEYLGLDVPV
Structure (SMILES),Drug uptake [1],Drug uptake [2],Drug uptake [3],inhibition [4],inhibition [5],inhibition [6],inhibition [7],inhibition [8],inhibition [9],inhibition [10]
Cc1cc(C)n2c1C=C1C=CC(CCCCC(=O)N[C@@H](CCCNC(=N)N)C(=O)NC(CC(=O)N[C@@H](Cc3ccccc3)C(=O)O)c3cccc4ccccc34)=[N+]1[B-]2(F)F (stereo not given in full),Active,tde,Active,–,–,–,–,–,–,–
N=C(N)NCCC[C@H](N)C(=O)NC(CC(=O)N[C@@H](Cc1ccccc1)C(=O)O)c1cccc2ccccc12 (stereo not given in full),–,–,–,tde,tde,Active,Active,Active,inactive,Active
